In ChEMBL document CHEMBL3351269, “Phenylimidazoles as potent and selective inhibitors of coagulation factor XIa with in vivo antithrombotic activity” (J Med Chem, 2014):

Legend:
[1] = molecular target: Plasma kallikrein (Homo sapiens, UniProt P03952); assay: Inhibition of human plasma kallikrein using H-D-Pro-Phe-Arg-pNA as substrate
How it was run: (§1)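 Purified human enzymes; reaction started by adding enzyme to substrate with or without inhibitor, excess substrate and inhibitor over enzyme, 1% DMSO, room temperature, 10–120 min. pNA read at 405 nm. FXIa, FXIIa and chymotrypsin in HEPES pH 7.4 with NaCl, KCl and PEG; FXa and kallikrein in phosphate pH 7.5; FVIIa in HEPES with CaCl2. IC50 from duplicates over 8–11 concentrations, converted to Ki assuming competitive inhibition.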

[2] = tested on: Oryctolagus cuniculus; assay: Clearance in rabbit plasma at 0.5 mg/kg, iv; format: ADME, organism-based; set-up: dose 0.5 mg/kg, route intravenous; conditions: in vivo
How it was run: (§2)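 Single iv dose of 0.5 mg/kg in rabbits; concentrations measured in rabbit plasma.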

[3] = molecular target: Coagulation factor IX (Homo sapiens, UniProt P00740); assay: Inhibition of human coagulation factor 9a by spectrophotometric analysis
How it was run: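 Purified human factor IXa; buffer 50 mM Tris pH 7.4, 100 mM NaCl, 5 mM CaCl2, 0.5% PEG 8000, 2% DMSO; room temperature. Reaction started with enzyme added to substrate ± inhibitor, in excess substrate and inhibitor, for 10–120 min. Rate read as pNA A405 or AMC fluorescence. Duplicate IC50s from 8–11 concentrations; Ki = IC50/(1+[S]/Km), assuming competitive inhibition.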

[4] = molecular target: T1, Coagulation factor XII (Homo sapiens, UniProt P00748); assay: Inhibition of human coagulation factor 12a using H-(D)-CHT-Gly-Arg-pNA as substrate by spectrophotometric analysis; how it was run: as §1
T1 sequence (P00748 whole entry): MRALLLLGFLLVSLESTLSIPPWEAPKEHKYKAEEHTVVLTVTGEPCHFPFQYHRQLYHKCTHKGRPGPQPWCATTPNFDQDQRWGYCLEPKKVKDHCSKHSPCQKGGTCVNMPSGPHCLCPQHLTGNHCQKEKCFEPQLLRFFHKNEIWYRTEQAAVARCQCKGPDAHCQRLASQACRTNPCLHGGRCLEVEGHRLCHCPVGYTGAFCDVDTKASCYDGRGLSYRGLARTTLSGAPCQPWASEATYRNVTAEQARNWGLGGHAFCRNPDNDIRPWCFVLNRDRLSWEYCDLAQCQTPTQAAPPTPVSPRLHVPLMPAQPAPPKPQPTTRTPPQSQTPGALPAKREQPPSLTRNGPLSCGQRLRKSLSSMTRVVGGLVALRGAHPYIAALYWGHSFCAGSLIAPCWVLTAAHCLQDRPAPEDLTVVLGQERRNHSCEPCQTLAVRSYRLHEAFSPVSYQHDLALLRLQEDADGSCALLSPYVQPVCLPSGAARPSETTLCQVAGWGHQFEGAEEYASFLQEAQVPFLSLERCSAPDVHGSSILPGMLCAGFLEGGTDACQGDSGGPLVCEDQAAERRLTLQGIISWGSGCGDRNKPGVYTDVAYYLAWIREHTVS

[5] = Cmax in rabbit plasma at 0.5 mg/kg, iv; format: ADME, organism-based, Oryctolagus cuniculus; set-up: dose 0.5 mg/kg, route intravenous; how it was run: as §2
[6] = tested on: Plasma; assay: Anticoagulant activity in healthy human plasma assessed as prothrombin time by PT assay; format: functional
How it was run: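 Citrated healthy-volunteer plasma spiked with inhibitor (10 mM DMSO stock diluted in plasma, up to seven concentrations). PT with Thromboplastin C-Plus: plasma warmed 3 min at 37 °C before reagent was added. Duplicates, as mean ratio to baseline control. Concentration that doubles clotting time by linear interpolation, as total plasma concentration.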

[7] = molecular target: Prothrombin (Homo sapiens, UniProt P00734); assay: Inhibition of human coagulation thrombin using pyro-Glu-Pro-Argp-NA as substrate by spectrophotometric analysis
How it was run: (§3)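 Purified enzymes (α-thrombin; trypsin) in 100 mM sodium phosphate pH 7.5, 200 mM NaCl, 0.5% PEG 8000, 1% DMSO final, room temperature. Enzyme added last to substrate ± inhibitor, with substrate and inhibitor in excess. pNA release read at 405 nm over 10−120 min. IC50 from duplicate runs over 8−11 concentrations, then converted to Ki assuming competitive inhibition, using Km.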

[8] = Volume of distribution at steady state in rabbit plasma at 0.5 mg/kg, iv; format: ADME, organism-based, Oryctolagus cuniculus; set-up: dose 0.5 mg/kg, route intravenous; conditions: read-out: Vdss; how it was run: as §2
[9] = molecular target: Coagulation factor X (Homo sapiens, UniProt P00742); assay: Inhibition of human coagulation factor 10a using N-benzoyl-Ile-Glu-(OH, OMe)-Gly-Arg-pNA as substrate by spectrophotometric analysis; how it was run: as §1
[10] = molecular target: T2, Coagulation factor VII (Oryctolagus cuniculus, UniProt P98139); assay: Inhibition of rabbit coagulation factor 7a using H-(D)-Ile-Pro-Arg-pNA as substrate by spectrophotometric analysis
T2 sequence (P98139 whole entry): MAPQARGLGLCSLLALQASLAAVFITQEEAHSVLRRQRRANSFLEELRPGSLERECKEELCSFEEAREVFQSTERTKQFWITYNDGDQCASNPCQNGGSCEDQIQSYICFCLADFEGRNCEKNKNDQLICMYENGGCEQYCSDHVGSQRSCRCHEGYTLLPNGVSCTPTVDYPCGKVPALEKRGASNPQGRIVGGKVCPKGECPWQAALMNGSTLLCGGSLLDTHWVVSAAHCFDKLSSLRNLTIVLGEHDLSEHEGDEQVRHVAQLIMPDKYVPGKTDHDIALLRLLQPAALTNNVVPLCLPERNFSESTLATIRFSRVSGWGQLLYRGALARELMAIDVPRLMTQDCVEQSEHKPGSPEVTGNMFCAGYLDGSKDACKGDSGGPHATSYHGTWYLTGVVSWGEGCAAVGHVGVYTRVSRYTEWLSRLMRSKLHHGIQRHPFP

[11] = Inhibition of rabbit plasma kallikrein using H-D-Pro-Phe-Arg-pNA as substrate; format: cell-free, Oryctolagus cuniculus
[12] = Inhibition of rabbit coagulation factor 11a using p-nitroaniline as substrate assessed as substrate hydrolysis at 37 degC by spectrophotometrically; set-up: species or system Oryctolagus cuniculus
How it was run: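 Rabbit FXIa, chromogenic pNA-release read at 405 nm, run at 37 °C. IC50 from duplicate determinations over 8–11 concentrations, converted to Ki by Ki = IC50/(1+[S]/Km), assuming competitive inhibition.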

[13] = molecular target: Trypsin (Homo sapiens, UniProt P07477+P07478+P35030); assay: Inhibition of human coagulation trypsin using N-benzoyl-Ile-Glu-(OH, OMe)-Gly-Arg-pNA as substrate by spectrophotometric analysis; format: protein assay; how it was run: as §3
[14] = Inhibition of human coagulation chymotrypsin using MeO-Suc-Arg-Pro-Tyr-pNA as substrate by spectrophotometric analysis; how it was run: as §1
[15] = Mean residence time in rabbit plasma at 0.5 mg/kg, iv; format: ADME, organism-based, Oryctolagus cuniculus; set-up: dose 0.5 mg/kg, route intravenous; how it was run: as §2
[16] = molecular target: Coagulation factor XI (Homo sapiens, UniProt P03951); assay: Inhibition of human coagulation factor 11a using p-nitroaniline as substrate assessed as substrate hydrolysis at 37 degC by spectrophotometrically
How it was run: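 Purified human FXIa in 50 mM HEPES pH 7.4, 145 mM NaCl, 5 mM KCl, 0.1% PEG 8000, run at 37 °C, 1% DMSO final. Enzyme added last to substrate ± inhibitor, with substrate and inhibitor in excess. pNA release read at 405 nm. IC50 from duplicate 8–11-point series, converted to Ki assuming competitive inhibition, Ki = IC50/(1+[S]/Km).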

Chain of Coagulation factor XI (P03951 19-387 limits assumed): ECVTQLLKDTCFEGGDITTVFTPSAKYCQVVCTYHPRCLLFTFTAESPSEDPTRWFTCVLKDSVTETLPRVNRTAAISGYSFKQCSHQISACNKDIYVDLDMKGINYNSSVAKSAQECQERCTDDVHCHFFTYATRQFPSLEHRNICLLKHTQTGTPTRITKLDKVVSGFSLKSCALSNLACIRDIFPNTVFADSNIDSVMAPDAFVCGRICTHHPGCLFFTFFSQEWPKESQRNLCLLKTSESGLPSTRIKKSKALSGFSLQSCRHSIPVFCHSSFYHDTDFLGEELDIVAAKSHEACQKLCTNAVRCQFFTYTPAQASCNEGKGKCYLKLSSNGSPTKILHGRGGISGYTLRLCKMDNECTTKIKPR
Chain of Coagulation factor XI (P03951 388-625 limits assumed): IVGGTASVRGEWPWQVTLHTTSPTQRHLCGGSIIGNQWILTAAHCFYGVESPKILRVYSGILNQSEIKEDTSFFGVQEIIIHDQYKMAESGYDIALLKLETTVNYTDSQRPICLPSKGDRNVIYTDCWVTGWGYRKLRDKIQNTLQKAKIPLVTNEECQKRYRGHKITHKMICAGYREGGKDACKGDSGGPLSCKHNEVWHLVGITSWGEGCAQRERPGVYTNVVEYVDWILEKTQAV
Chain of Plasma kallikrein (P03952 20-390 limits assumed): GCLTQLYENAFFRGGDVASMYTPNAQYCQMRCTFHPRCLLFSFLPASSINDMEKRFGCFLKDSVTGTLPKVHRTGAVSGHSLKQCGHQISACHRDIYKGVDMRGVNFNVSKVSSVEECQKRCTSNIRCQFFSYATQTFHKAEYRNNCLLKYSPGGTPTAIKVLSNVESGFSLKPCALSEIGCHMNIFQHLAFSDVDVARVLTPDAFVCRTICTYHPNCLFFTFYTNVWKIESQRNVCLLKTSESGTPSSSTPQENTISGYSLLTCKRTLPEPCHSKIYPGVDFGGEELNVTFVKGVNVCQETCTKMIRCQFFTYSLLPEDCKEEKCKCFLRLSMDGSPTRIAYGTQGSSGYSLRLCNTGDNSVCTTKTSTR
Chain of Plasma kallikrein (P03952 391-638 limits assumed): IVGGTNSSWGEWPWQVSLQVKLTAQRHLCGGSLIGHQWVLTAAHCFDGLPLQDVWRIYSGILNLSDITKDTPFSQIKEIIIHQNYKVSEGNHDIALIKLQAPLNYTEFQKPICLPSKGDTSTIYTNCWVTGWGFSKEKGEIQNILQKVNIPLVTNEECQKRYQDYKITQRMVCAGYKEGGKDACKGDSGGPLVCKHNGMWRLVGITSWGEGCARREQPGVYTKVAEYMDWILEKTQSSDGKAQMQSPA
Chain of Coagulation factor X (P00742 41-179 limits assumed): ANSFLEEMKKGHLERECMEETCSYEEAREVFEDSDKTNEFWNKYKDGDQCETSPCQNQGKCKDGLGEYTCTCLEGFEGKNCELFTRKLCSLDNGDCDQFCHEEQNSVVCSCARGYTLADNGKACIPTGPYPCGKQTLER
Chain of Coagulation factor X (P00742 235-488 limits assumed): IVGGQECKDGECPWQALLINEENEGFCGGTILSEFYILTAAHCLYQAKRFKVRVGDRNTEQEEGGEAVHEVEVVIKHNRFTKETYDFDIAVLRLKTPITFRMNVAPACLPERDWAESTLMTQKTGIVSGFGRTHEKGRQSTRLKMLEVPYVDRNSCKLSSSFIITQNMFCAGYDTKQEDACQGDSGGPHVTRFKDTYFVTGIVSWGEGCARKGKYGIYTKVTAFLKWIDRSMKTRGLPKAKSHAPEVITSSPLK
Chain of Coagulation factor IX (P00740 47-191 limits assumed): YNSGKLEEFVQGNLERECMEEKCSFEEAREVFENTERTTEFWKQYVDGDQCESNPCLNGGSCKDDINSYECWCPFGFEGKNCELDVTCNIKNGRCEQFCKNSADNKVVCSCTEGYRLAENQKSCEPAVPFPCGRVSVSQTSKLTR
Chain of Coagulation factor IX (P00740 227-461 limits assumed): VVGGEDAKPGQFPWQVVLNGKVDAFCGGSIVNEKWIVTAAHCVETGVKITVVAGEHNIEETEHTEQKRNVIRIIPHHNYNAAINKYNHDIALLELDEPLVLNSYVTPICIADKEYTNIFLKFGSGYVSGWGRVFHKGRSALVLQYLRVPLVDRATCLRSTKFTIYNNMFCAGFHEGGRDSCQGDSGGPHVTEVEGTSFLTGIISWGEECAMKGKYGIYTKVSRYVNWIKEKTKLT

In the case of `NC[C@H]1CC[C@H](C(=O)N[C@@H](Cc2ccccc2)c2nc(-c3ccc4c(N)n[nH]c4c3)c(Cl)[nH]2)CC1.O=C(O)C(F)(F)F`, the Ki [1] is reported as 0.005 µM, the clearance [2] is reported as 1.2 L/h/kg and the Ki [3] is reported as greater than 34.9 µM. For the same compound, the Ki [4] was 9.22 µM, the Cmax [5] was 2.47 µM and the 2PT [6] was greater than 40 µM. The Ki [7] was greater than 12.6 µM, the Vd [8] was 0.7 L/kg and the Ki [9] was 6.39 µM. It also gave a Ki [10] of 10 µM, a Ki [11] of 0.021 µM and a Ki [12] of 0.0012 µM. The Ki [13] was 0.023 µM, the Ki [14] was greater than 20.8 µM and the MRT [15] was 36 min. The Ki [16] was 0.0008 µM.
